Measurements: ChEMBL document CHEMBL4346668, “Novel multitarget inhibitors with antiangiogenic and immunomodulator properties” (Eur J Med Chem, 2019)

Experiments:
HeLa = test: Antiproliferative activity against human HeLa cells incubated for 2 days by MTT assay; assay type: functional, cell-based; details: 48 h
Outline: (§1)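 MTT assay. Cells seeded at 3 × 10³/well (HeLa, A549, HMEC-1, HEK-293) or 5 × 10³/well (HT-29, MCF-7) in their growth media with serial compound dilutions from 10 mM DMSO stocks. Incubated 2 days at 37 °C, 5% CO₂, then MTT added for 3 h and formazan dissolved in DMSO. A540 read and viability expressed versus untreated cells. IC₅₀ determined graphically; three independent experiments.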

A549 [1] = test: Induction of apoptosis in human A549 cells assessed as apoptotic cells at 100 uM incubated for 24 hrs by FITC-Annexin V staining based flow cytometric analysis (reference value: 20%); assay type: functional
HMEC-1 [2] = test: Antiangiogenic activity against HMEC1 cells assessed as inhibition of tube formation incubated for 20 hrs by matrigel based tube formation assay; assay type: functional, Homo sapiens
Outline: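 HMEC-1 cells in EGM-2MV medium seeded at 2 x 10⁴ cells/well on Matrigel (10 mg/mL, gelled 30 min at 37°C) and attached for 30 min. Compounds were added at different concentrations and tube formation was assessed after 20 h at 37°C. The minimum concentration at which inhibition began was reported. Data representative of three experiments.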

HMEC-1 [3] = test: Antiproliferative activity against HMEC1 cells incubated for 2 days by MTT assay; assay type: cell-based; details: Homo sapiens, HMEC-1, 48 h; outline: as §1
HEK293 = test: Antiproliferative activity against HEK293 cells incubated for 2 days by MTT assay; assay type: cell-based; details: Homo sapiens, HEK293, 48 h; outline: as §1
HT-29 = test: Antiproliferative activity against human HT-29 cells incubated for 2 days by MTT assay; assay type: functional, cell-based; details: HT-29, 48 h; outline: as §1
A549 [4] = test: Antiproliferative activity against human A549 cells incubated for 2 days by MTT assay; assay type: functional, cell-based; details: A549, 48 h; outline: as §1
MCF7 = test: Antiproliferative activity against human MCF7 cells incubated for 2 days by MTT assay; assay type: functional, cell-based; details: MCF7, 48 h; outline: as §1
A549 [5] = test: Effect on VEGFR2 in human A549 cells assessed as membrane VEGFR2 level at 10 uM incubated for 24 hrs by flow cytometric analysis relative to control; assay type: functional
Outline: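 A549 cells incubated 24 h with compound at 10 µM. Membrane VEGFR-2 (fixed cells) and total VEGFR-2 (permeabilized or lysate) stained with Alexa Fluor 647 anti-CD309 and quantified by flow cytometry relative to DMSO control; mean ± SD of three experiments.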

A549 [6] = test: Effect on VEGFR2 in human A549 cells assessed as total VEGFR2 level at 10 uM incubated for 24 hrs by flow cytometric analysis relative to control; assay type: functional
A549 [7] = test: Immunomodulatory activity in human A549 cells assessed as reduction in PD-L1 expression level at 100 uM incubated for 24 hrs by ELISA relative to control; assay type: functional; set-up: scale not given: the % may be the effect or the level left
Outline: (§2)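 A549 cells (3·10⁵/well) treated 24 h with compound; final concentration 100 µM for some compounds and 15 µM for others per table footnote. Lysates protein-normalized by Bradford, and PD-L1 and c-Myc quantified by commercial ELISA kits as % of DMSO-treated cells. Mean ± SD of three experiments.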

HMEC-1 [8] = test: Effect on VEGFR2 in HMEC1 cells assessed as membrane VEGFR2 level at 100 uM incubated for 24 hrs by flow cytometric analysis relative to control; assay type: functional, Homo sapiens
Outline: (§3)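 HMEC-1 cells exposed 24 h to compound at 100 µM. Membrane VEGFR-2 measured on fixed cells stained with Alexa Fluor 647 anti-CD309; total VEGFR-2 measured after Triton X-100 permeabilization before fixation. Read by flow cytometry as % of DMSO control.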

[9] = target: Programmed cell death 1 ligand 1 (Homo sapiens) (UniProt Q9NZQ7); test: Binding affinity to PDL1 (unknown origin) assessed as change in melting temperature at 100 uM by fluorescence based real time RT-PCR analysis
HMEC-1 [10] = test: Effect on VEGFR2 in HMEC1 cells assessed as total VEGFR2 level at 100 uM incubated for 24 hrs by flow cytometric analysis relative to control; assay type: functional, Homo sapiens; outline: as §3
[11] = target: Vascular endothelial growth factor receptor 2 (Homo sapiens) (UniProt P35968)
A549 [12] = test: Effect on VEGFR2 in human A549 cells assessed as membrane VEGFR2 level at 100 uM incubated for 24 hrs by flow cytometric analysis relative to control; assay type: functional
Outline: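 A549 cells exposed 24 h to compound at 100 µM. Membrane VEGFR-2 stained on fixed cells with Alexa Fluor 647 anti-VEGFR-2; Triton X-100 permeabilization before fixation used for total VEGFR-2. Flow cytometry, % of DMSO control; mean ± SD of three experiments.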

A549 [13] = test: Effect on VEGFR2 in human A549 cells assessed as total VEGFR2 level at 100 uM incubated for 24 hrs by flow cytometric analysis relative to control; assay type: functional
A549 [14] = test: Immunomodulatory activity in human A549 cells assessed as reduction in c-Myc expression level at 100 uM incubated for 24 hrs by ELISA relative to control; assay type: functional; set-up: scale not given: the % may be the effect or the level left; outline: as §2
A549 [15] = test: Antiproliferative activity against human A549 cells at 200 uM incubated for 24 hrs in presence of Jurkat T cells by trypan blue staining based Neubauer chamber method relative to control; assay type: functional
Outline: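 Co-culture of 5 × 10⁴ tumor cells/well with 2 × 10⁵ PD-1-expressing Jurkat T cells in 1.5 mL, treated 24 h with compound at 200 µM. Supernatant discarded; tumor cells trypsinized, stained with trypan blue and living cells counted in a Neubauer chamber. Proliferation inhibition (%) attributable to Jurkat presence reported; representative of three experiments.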

Sequence of Vascular endothelial growth factor receptor 2 (Homo sapiens) (P35968 whole entry): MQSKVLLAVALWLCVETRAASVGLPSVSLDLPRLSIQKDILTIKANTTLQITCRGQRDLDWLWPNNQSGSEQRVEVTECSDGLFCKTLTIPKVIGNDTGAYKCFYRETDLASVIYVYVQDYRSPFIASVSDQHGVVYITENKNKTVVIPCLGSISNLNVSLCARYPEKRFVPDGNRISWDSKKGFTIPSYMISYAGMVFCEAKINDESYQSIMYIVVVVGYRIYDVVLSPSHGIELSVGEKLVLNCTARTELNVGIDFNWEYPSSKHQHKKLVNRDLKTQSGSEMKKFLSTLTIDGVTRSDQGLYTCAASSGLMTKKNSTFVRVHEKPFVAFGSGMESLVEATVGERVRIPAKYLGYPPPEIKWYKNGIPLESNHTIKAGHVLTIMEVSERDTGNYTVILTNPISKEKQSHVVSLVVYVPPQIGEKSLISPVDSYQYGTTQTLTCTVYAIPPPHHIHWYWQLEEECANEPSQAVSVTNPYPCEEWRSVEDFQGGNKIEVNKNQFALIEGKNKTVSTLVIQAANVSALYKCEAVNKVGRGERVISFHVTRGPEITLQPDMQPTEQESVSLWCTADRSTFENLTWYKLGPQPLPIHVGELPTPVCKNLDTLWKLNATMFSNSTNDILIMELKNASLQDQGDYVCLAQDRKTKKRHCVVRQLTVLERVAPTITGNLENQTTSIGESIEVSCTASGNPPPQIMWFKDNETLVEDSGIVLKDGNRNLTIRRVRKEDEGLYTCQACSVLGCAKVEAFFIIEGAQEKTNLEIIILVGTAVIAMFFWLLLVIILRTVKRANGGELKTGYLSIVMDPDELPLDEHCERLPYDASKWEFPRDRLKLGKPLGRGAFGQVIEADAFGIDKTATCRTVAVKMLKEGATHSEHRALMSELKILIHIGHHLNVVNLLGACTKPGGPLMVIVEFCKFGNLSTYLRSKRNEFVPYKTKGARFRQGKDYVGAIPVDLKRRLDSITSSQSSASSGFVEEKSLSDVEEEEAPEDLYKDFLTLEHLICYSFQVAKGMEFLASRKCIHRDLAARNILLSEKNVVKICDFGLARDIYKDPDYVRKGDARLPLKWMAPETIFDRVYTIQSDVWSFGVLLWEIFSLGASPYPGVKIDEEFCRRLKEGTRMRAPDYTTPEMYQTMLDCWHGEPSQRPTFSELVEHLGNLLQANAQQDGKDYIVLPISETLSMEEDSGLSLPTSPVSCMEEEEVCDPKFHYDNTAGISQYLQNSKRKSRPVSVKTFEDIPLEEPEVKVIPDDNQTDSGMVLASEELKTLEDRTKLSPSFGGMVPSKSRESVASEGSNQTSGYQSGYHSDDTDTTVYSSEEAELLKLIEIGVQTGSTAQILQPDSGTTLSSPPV
Sequence of Programmed cell death 1 ligand 1 (Homo sapiens) (Q9NZQ7 whole entry): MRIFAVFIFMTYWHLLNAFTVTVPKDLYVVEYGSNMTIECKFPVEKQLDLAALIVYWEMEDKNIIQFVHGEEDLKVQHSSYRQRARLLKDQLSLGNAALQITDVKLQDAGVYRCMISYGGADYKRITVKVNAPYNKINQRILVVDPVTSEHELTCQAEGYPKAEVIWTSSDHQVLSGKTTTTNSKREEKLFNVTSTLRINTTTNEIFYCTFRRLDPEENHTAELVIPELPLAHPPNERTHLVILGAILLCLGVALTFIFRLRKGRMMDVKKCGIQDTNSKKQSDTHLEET

| SMILES | IC50 (HeLa) [µM] | Activity (A549 [1]) [%] | MAC (HMEC-1 [2]) [µM] | IC50 (HMEC-1 [3]) [µM] | IC50 (HEK293) [µM] | IC50 (HT-29) [µM] | IC50 (A549 [4]) [µM] | IC50 (MCF7) [µM] | Activity (A549 [5]) [%] | Activity (A549 [6]) [%] | Activity (A549 [7]) [%] | Activity (HMEC-1 [8]) [%] | ΔTm [9] [°C] | Activity (HMEC-1 [10]) [%] | ΔTm [11] [°C] | Activity (A549 [12]) [%] | Activity (A549 [13]) [%] | Activity (A549 [14]) [%] | Activity (A549 [15]) [%] |
| --- | --- | --- | --- | --- | --- | --- | --- | --- | --- | --- | --- | --- | --- | --- | --- | --- | --- | --- | --- |
| CCN(CC)CCNC(=O)c1c(C)[nH]c(/C=C2\C(=O)Nc3ccc(F)cc32)c1C [SUNITINIB] | 7.8 | 56 | 3 | 7 | 5 | 3.8 | 11 | 0.08 |  |  |  |  |  |  |  |  |  |  |  |
| COc1ccc(/C=C\c2cccc(NC(=O)Nc3ccc(Cl)cc3)c2)cc1 | 8 | 69 | 1 | 33 | 20 | 33 | 29 | 17 | 118 | 100 | 75 |  |  |  |  |  |  |  |  |
| COc1ccc(Cc2cn(CCNC(=O)Nc3cccc(C)c3)nn2)cc1 | > 200 |  |  | > 200 | > 200 | > 200 | > 200 | > 200 |  |  | 90 | 76 | 2.55 | 91 | 5.21 |  |  |  |  |
| COc1ccc(Cc2cn(CCNC(=O)Nc3ccccc3C)nn2)cc1 | > 200 |  | 200 | > 200 | > 200 | > 200 | > 200 | > 200 |  |  | 82 | 79 | 2.18 | 100 | 9.98 |  |  |  |  |
| COc1ccc(Cc2cn(CCNC(=O)Nc3cccc(Br)c3)nn2)cc1 | > 200 |  |  | > 200 | > 200 | > 200 | > 200 | > 200 |  |  | 80 | 79 | 0.79 | 78 | 7.34 | 98 | 80 |  |  |
| COc1ccc(CCc2cccc(NC(=O)Nc3ccccc3Cl)c2)cc1 | 69 | 76 | 1 | 48 | 90 | 20 | 24 | > 100 | 100 | 100 | 61 |  | 2.25 |  | 16.2 |  |  | 63 |  |
| COc1ccc(/C=C\c2cccc(NC(=O)Nc3ccccc3Cl)c2)cc1 | 22 | 61 | 10 | 33 | 6.5 | 12 | 21 | 19 | 114 | 177 | 83 |  |  |  |  |  |  |  |  |
| COc1ccc(CCc2cccc(NC(=O)Nc3ccc(Cl)cc3)c2)cc1 | 21 | 65 | 100 | > 200 | 1.8 | 1.5 | > 200 | 15.3 | 97 | 96 | 38 |  | 2.27 |  | 10.2 |  |  | 44 | 16 |
| COc1ccc(Cc2cn(CCNC(=O)Nc3ccccc3)nn2)cc1 | > 200 |  |  | > 200 | > 200 | > 200 | > 200 | > 200 |  |  | 83 | 97 | 2.1 | 105 | 10.5 |  |  |  |  |
| COc1ccc(Cc2cn(CCNC(=O)Nc3ccc(Br)cc3)nn2)cc1 | > 200 |  |  | > 200 | > 200 | > 200 | > 200 | > 200 |  |  | >100 | 40 | 8.74 | 55 | 2.61 | 70 | 61 |  |  |
| COc1ccc(/C=C\c2cccc(NC(=O)Nc3cccc(Cl)c3)c2)cc1 | 10.5 | 17 | 10 | 32.9 | 5 | 20 | 38 | 37.2 | 102 | 186 | 92 |  |  |  |  |  |  |  |  |
| COc1ccc(CCc2cccc(NC(=O)Nc3cccc(Cl)c3)c2)cc1 | 16.5 | 95 | 10 | 50 | 5.3 | 14 | > 200 | 8.2 | 97 | 98 | 51 |  | 5.2 |  | 4.1 |  |  | 51 |  |
